# Assay outcomes as filed in PubChem BioAssay.
# Tcruzi prolif = T. cruzi intracellular proliferation inhibitors, primary screen, cell-based, beta-gal Tulahuen parasites, NIH3T3 host, luminescence. T. cruzi beta-gal in NIH3T3, GalScreen luminescence, 90 h. inhibition, % at 8.34 µM. hit rate 5.9% among 77,000;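 active = mean inhibition above about 93%, with at least 55% of replicates each passing it, limit read from the data, passing the limit was not always enough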
# GASC1 inh = inhibitors of GASC-1 (KDM4C) histone demethylase, primary screen, biochemical, single concentration HTS; AID 720574, 2013; hit rate 0.15% among 96,000; inhibition, % at 12.5 µM; GST-KDM4C 2-372, H3K9me3 peptide, LANCE TR-FRET;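 active = mean replicate inhibition above about 25%, with at least 55% of replicates also reaching it, limit read from the data, passing the limit was not always enough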
# Target sequence (Q9H3R0 2-372 limits assumed): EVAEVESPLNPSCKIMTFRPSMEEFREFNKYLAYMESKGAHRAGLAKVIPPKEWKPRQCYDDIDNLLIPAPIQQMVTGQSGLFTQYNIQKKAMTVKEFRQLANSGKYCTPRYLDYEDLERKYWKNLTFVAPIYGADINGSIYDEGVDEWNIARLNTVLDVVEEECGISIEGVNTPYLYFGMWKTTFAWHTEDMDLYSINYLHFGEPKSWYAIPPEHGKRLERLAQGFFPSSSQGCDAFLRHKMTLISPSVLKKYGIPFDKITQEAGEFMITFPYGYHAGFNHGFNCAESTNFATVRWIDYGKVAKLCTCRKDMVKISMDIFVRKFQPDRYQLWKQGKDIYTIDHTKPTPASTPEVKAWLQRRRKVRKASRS
#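 material = GST-tagged GASC-1 (JMJD2C) catalytic fragment, aa 2-372 | amount = enzyme final amount 10 nM | medium = HEPES buffer, pH 7.5, plus ascorbate | also added = H3K9me3 peptide substrate, Fe(II), 2-oxoglutarate | dosing = single dose | times = 30 min demethylation and 1 h detection at room temperature | detection = LANCE TR-FRET | read-out basis = Fall in 671/618 emission ratio as inhibition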
# Pf Dd2 inh = P. falciparum Dd2 growth inhibitors, primary screen, SYBR Green fluorescence, single dose replicates; activity change, % at 10 µM; AID 1159554, 2015; hit rate 2.3% among 94,000; 72 h; active compounds read low; in the data active = activity change below about -80%
# IDH1 mut inh = inhibitors of IDH1 R132H reductase, primary screen, biochemical, plate reader, single point; inhibition, % at 10 µM; AID 624101, 2012; diaphorase/resazurin fluorescence, 60 min; Isocitrate dehydrogenase [NADP] cytoplasmic (Homo sapiens), O75874; hit rate 0.18% among 70,000; in the data active = inhibition above about 34%;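 also: 0% = DMSO and 100% = no enzyme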
# Active calls of the source: *; ? = inconclusive; · = no result given. The list is not random: actives were taken first. Their share in the collection is about 5.8%.
SMILES,Tcruzi prolif,GASC1 inh,Pf Dd2 inh,IDH1 mut inh
COc1ccc(S(=O)(=O)Nc2ccc3c(c2)C(=O)N([C@H](C)CO)C[C@H](C)[C@@H](CN(C)Cc2ccc(Cl)c(Cl)c2)OCCCC[C@@H](C)O3)cc1,·,-0.5,-90.5*,1.9
C[C@@H]1CCCCO[C@H](CN(C)C(=O)Nc2ccc(C(F)(F)F)cc2)[C@@H](C)CN([C@H](C)CO)C(=O)c2cc(NC(=O)Nc3cccc4ccccc34)ccc2O1,42.8,-1.2,-82.1*,5.1
COc1ccc2c3c(n(C)c2c1)[C@@H](CO)N(C(=O)NC(C)C)CC31CN(C(C)=O)C1,·,0.4,52.2,·
C[C@@H]1CN([C@H](C)CO)C(=O)c2cc(NC(=O)Nc3ccccc3)ccc2O[C@@H](C)CCCCO[C@@H]1CN(C)C(=O)NC1CCCCC1,-20.6,-1.0,-84.8*,·
CO[C@@H]1CN(C)C(=O)c2ccc(NC(=O)C3CC3)cc2OC[C@@H](C)N(Cc2cc(F)ccc2F)C[C@H]1C,50.4,1.0,-87.2*,0.2
COc1ccc(NC(=O)N(C)C[C@@H]2OCCCC[C@H](C)Oc3ccc(NS(C)(=O)=O)cc3C(=O)N([C@H](C)CO)C[C@H]2C)cc1,·,0.3,19.1,1.5
C[C@H]1CN([C@@H](C)CO)S(=O)(=O)c2ccc(C#Cc3ccccc3F)cc2O[C@H]1CN(C)C(=O)Cc1cccnc1,49.7,-2.5,-82.5*,16.3
Cc1ccc(S(=O)(=O)Nc2ccc3c(c2)C(=O)N([C@@H](C)CO)C[C@H](C)[C@@H](CN(C)S(=O)(=O)c2ccc(Cl)cc2)OCCCC[C@@H](C)O3)cc1,73.7,-0.2,?,1.8
CC(C)CC#Cc1ccc([C@@H]2[C@@H](CO)N3CCCCN(C(=O)c4ccc5c(c4)OCO5)C[C@@H]23)cc1,91.5,-0.1,-42.5,·
C[C@H]1CN([C@@H](C)CO)C(=O)c2cccc(NC(=O)c3ccc(-c4nccs4)cc3)c2O[C@@H]1CN(C)Cc1ccc(C(=O)Nc2ccccc2N)cc1,104.2*,0.5,-89.9*,·
COc1ccc(C#Cc2ccc([C@@H]3[C@H]4CN(C(=O)c5ccncc5)CCCCN4[C@H]3CO)cc2)cc1,89.2,-1.4,-26.7,·
COCC(=O)Nc1ccc2c(c1)[C@H]1C[C@@H](CC(=O)NCc3ccc(-c4ccccc4)cc3)O[C@@H](CO)[C@H]1O2,35.5,-1.1,-20.0,0.0
COc1ccc(CN(C)C[C@@H]2OCCCC[C@H](C)Oc3ccc(NC(=O)CCC(F)(F)F)cc3C(=O)N([C@H](C)CO)C[C@H]2C)cc1,43.8,1.8,-47.2,·
C[C@H]1CCCCO[C@H](CN(C)C(=O)Nc2ccccc2)[C@@H](C)CN([C@@H](C)CO)C(=O)c2cc(NC(=O)CCCN(C)C)ccc2O1,28.7,3.5,50.6,0.6
C[C@@H]1CCCCO[C@H](CN(C)C(=O)Nc2ccccc2)[C@H](C)CN([C@H](C)CO)C(=O)c2cc(NC(=O)C3CCCCC3)ccc2O1,56.7,-0.6,-86.6*,2.5
O=C(NO)c1cccc(C(=O)N/N=C/c2ccc(-c3ccccc3)c(F)c2)c1,·,·,·,-0.3
Cc1ccc(S(=O)(=O)N(C)C[C@@H]2OCCCC[C@@H](C)Oc3ccc(NC(=O)NC4CCCCC4)cc3C(=O)N([C@@H](C)CO)C[C@@H]2C)cc1,61.2,-0.1,-86.3*,·
C[C@H](CO)N1C[C@H](C)[C@@H](CN(C)Cc2ccc3c(c2)OCO3)Oc2ccc(NC(=O)Nc3ccccc3)cc2CC1=O,60.0,3.4,-83.0*,0.2
COc1ccc(NC(=O)N2C[C@@H]3N[C@H](C2)C3c2ccc(-c3cccc(F)c3)cc2)cc1 (stereo partly drawn),·,-2.5,-32.5,·
C[C@@H]1CCCCO[C@@H](CN(C)C(=O)Nc2ccccc2)[C@@H](C)CN([C@H](C)CO)C(=O)c2cc(NC(=O)NC3CCCCC3)ccc2O1,23.3,-0.3,8.7,0.7
OC[C@@H]1[C@H](c2ccc(C3=CCCCC3)cc2)[C@@H](CNC2CCCC2)N1CC1CC1,·,3.7,-91.5*,·
C[C@@H]1CN([C@@H](C)CO)C(=O)Cc2cc(NC(=O)Nc3ccc4c(c3)OCO4)ccc2O[C@H]1CN(C)Cc1ccc2c(c1)OCO2,69.9,1.8,-87.3*,-10.5
C[C@H]1CN([C@@H](C)CO)C(=O)c2ccccc2-c2ccccc2CO[C@H]1CN(C)C(=O)c1cc(Cl)cc(Cl)c1,·,2.1,-83.0*,·
